Assay results gathered from unrelated publications.
Protocols differ between the studies behind these lines.
Target: Homeodomain-interacting protein kinase 2 (HIPK2, Homo sapiens, UniProt Q9H2X6)

For `CCN(CC)CCNC(=O)c1c(C)[nH]c(/C=C2\C(=O)Nc3ccc(F)cc32)c1C`, the inhibition was 20% (enzyme activity, inhibitor; 0.3 µM).
The remaining binding of `CNC(=O)Nc1ccc2c(c1)[C@@]1(CC2)OC(=O)N(CC(=O)N(Cc2ccc(F)cc2)[C@@H](C)C(F)(F)F)C1=O` is reported as 78% (cell-free assay, competition with immobilised ligand; 1 µM).
With `CC/C(=N\NC(=O)NCc1cccc(O)c1)c1ccc(O)c(C)c1O` the inhibition was 2.1% (enzyme activity, inhibitor; 0.1 µM).
For `COc1cc2nccc(Oc3ccc(NC(=O)c4c5n(n(-c6ccc(F)cc6)c4=O)CCCC5)cc3)c2cc1OC`, the inhibition was 10% (enzyme activity, inhibitor; 0.1 µM).
For `O=C(O)c1ccc2c(c1)nc(NCc1ccccc1)c1ccncc12`, the remaining activity was 51% (enzyme activity, inhibitor, radiometric; 1 µM).
`O=C(Nc1ccc(Oc2ccc(F)cc2)cc1)N1CCc2ncccc2[C@H]1c1ccc(F)cc1` has a remaining binding of 79% (cell-free assay, competition with immobilised ligand; 1 µM).
With `COc1cc2ncnc(Nc3ccc(Oc4ccccc4)cc3C)c2cc1OC` the inhibition was 3% (enzyme activity, inhibitor; 1 µM).
With `O=C(O)c1ccc2c(c1)nc(Nc1ccc3ccccc3c1)c1ccncc12` the remaining activity was 4% (enzyme activity, inhibitor, radiometric; 1 µM).
The remaining signal of `O=C1NC(=O)c2cc(Nc3ccc(F)cc3)c(Nc3ccc(F)cc3)cc21` is reported as 96.6% (cell-free assay; 0.5 µM).
For `COc1cccc(CCNc2nc3cc(C(=O)O)ccc3c3cncnc23)c1`, the remaining activity was 22% (enzyme activity, inhibitor, radiometric; 1 µM).
For `COc1cccc(CNC(=O)c2nc3scc(COCc4ccc(C(=O)O)cc4)c3c(=O)[nH]2)c1`, the remaining binding was 72.9% (cell-free assay, competition with immobilised ligand; 1 µM).
`Cc1ccc(NC(=O)c2ccc(C)c(C(F)(F)F)c2)cc1C#Cc1nn(C2CCC(O)CC2)c2ncnc(N)c12` (stereo not drawn) has a remaining signal of 99% (cell-free assay; 10 µM).
The remaining binding of `NS(=O)(=O)c1cc(NC(=O)Cc2ccccc2)ccc1Oc1cccc(Cl)c1` is reported as 62% (cell-free assay, competition with immobilised ligand; 1 µM).
With `O=C(O)c1ccc2c(c1)nc(Nc1ccccc1)c1ccncc12` the remaining activity was 10% (enzyme activity, inhibitor, radiometric; 1 µM).
For `Cc1nc(N2CC[C@@H](O)C2)ncc1-c1cc(C(F)(F)F)cc2[nH]ncc12`, the remaining binding was 74% (binding, competition with immobilised ligand; 1 µM).
The activity vs control of `COc1cc(/C=C/C(=O)CC(=O)/C=C/c2ccc(O)c(OC)c2)ccc1O` is reported as 54% (enzyme activity, inhibitor; 1 µM).
`Cc1ccc(NC(=O)c2ccc(CN3CCN(C)CC3)cc2)cc1Nc1nc(-c2cccnc2)cs1` gave a remaining signal of 90.8% (cell-free assay; 0.5 µM).
`N#Cc1ccc(Nc2ccc3[nH]c(=O)[nH]c3c2)c(Cl)c1` has a remaining binding of 100% (cell-free assay, competition with immobilised ligand; 1 µM).
With `O=C(O)c1ccc2c(c1)nc(NCc1ccccc1)c1ncncc12` the remaining activity was 39% (enzyme activity, inhibitor, radiometric; 1 µM).
For `Cc1ccc(Nc2nccc(N(C)c3ccc4c(C)n(C)nc4c3)n2)cc1S(N)(=O)=O`, the inhibition was 21% (enzyme activity, inhibitor; 10 µM).
`O=C(O)c1ccc2c(c1)nc(Nc1ccc(F)c(Cl)c1)c1ncncc12` has a remaining activity of 2% (enzyme activity, inhibitor, radiometric; 1 µM).
For `C[C@H](c1cccc(C#N)c1)n1cc(Cl)cc(C(N)=O)c1=N`, the remaining binding was 100% (cell-free assay, competition with immobilised ligand; 1 µM).
With `Nc1ncnc2occ(-c3ccc(NC(=O)Nc4cc(C(F)(F)F)ccc4F)cc3)c12` the remaining signal was 0.05% (cell-free assay, inhibitor; 20 µM).
The remaining activity of `COc1cccc(Nc2nc3cc(C(=O)O)ccc3c3cnccc23)c1` is reported as 2% (enzyme activity, inhibitor, radiometric; 1 µM).
`COc1cc(-c2cc(-c3ccc(N4CCNCC4)cc3)cnc2C)cc(OC)c1OC` has an inhibition of 1% (enzyme activity, inhibitor; 0.1 µM).
`O=C(O)c1ccc2c(c1)nc(Nc1ccccc1Cl)c1ncncc12` has a remaining activity of 3% (enzyme activity, inhibitor, radiometric; 1 µM).
For `CC(=O)N1CCC(c2ccc(C(=O)NC3=NCCN3)cc2C(F)(F)F)CC1`, the remaining binding was 100% (cell-free assay, competition with immobilised ligand; 1 µM).
